Assay [1] is described as follows: Cytotoxicity against imatinib and dasatinib-resistant mouse DA1-3b/M2 cells after 72 hrs by MTT assay. In kind it is functional, cell-based. In short, it runs like this:
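Cells seeded at 10^4/well and exposed to compound or DMSO vehicle for 72 h. MTT added for the final 4 h, absorbance read at 490 nm; triplicate, camptothecin as positive control. K562R, DA1-3b/M2 and bone marrow cells (three healthy donors) grown in RPMI 1640 + 1% glutamine, 1% penicillin/streptomycin, 10% FCS. EML-C1 cultured per ATCC instructions.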

A further assay relates to Pneumocystis carinii. Nature of the assay: Antifungal activity against Pneumocystis carinii after 4 days by RAL-555 staining based microscopy. In kind it is functional, organism-based. As to conditions: 96 h. The essentials:
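Pneumocystis carinii came from the lungs of athymic Lou nu/nu rats that were dexamethasone-immunosuppressed and infected. Broth microdilution in DMEM + 10% FCS, 1.0 × 10^6 organisms/mL, final drug 1.1 × 10^-5 to 212.3 µM diluted from DMSO stocks. Incubated 4 days at 37 °C, 5% CO2, with a drug-free control. Smears stained with RAL-555 and counted microscopically; triplicate. Hill (Emax sigmoid) model used.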

IC50 data for two compounds are collected here from ChEMBL document CHEMBL1177751, “Antifungal and cytotoxic activity of withanolides from Acnistus arborescens” (J Nat Prod, 2010).

SMILES strings stand for the structures.

A word on the IC50: it is the concentration that gives 50% inhibition. High values mean weaker potency, low ones greater potency. For `CC[C@@]1(O)C(=O)OCc2c1cc1n(c2=O)Cc2cc3ccccc3nc2-1` [CAMPTOTHECIN], the IC50 in assay [1] was 30 nM. Consider `N=C(N)c1ccc(OCCCCCOc2ccc(C(=N)N)cc2)cc1` [PENTAMIDINE], for which the 50% inhibitory concentration (IC50) in the assay on Pneumocystis carinii is 84 nM.
